Source: ChEMBL document CHEMBL4325864, “Discovery of new potent protein arginine methyltransferase 5 (PRMT5) inhibitors by assembly of key pharmacophores from known inhibitors” (Bioorg Med Chem Lett, 2018)
Values belong to the molecule of their own block, whether it stands above or below them. Calls of active or inactive are those of the source. No cut-off for these calls is given here.

How the values were obtained:
PRMT5/MEP50 complex [1] = target: T1, PRMT5/MEP50 complex (Homo sapiens, UniProt O14744); test: Inhibition of recombinant human N-terminal FLAG-tagged PRMT5 (2 to end residues) /human N-terminal His-tagged MEP50 (2 to end residues) expressed in HEK293F cells pretreated for 15 mins followed by substrate and [3H]-SAM addition measured after 60 mins by scintillation proximity assay; assay type: cell-based
How it was run: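 PRMT5 enzymatic inhibition measured by radiometric scintillation proximity assay; IC50 determined.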

[2] = target: Protein arginine N-methyltransferase 1 (Homo sapiens, UniProt Q99873); test: Inhibition of PRMT1 (unknown origin) pretreated for 15 mins followed by substrate and [3H]-SAM addition measured after 60 mins by scintillation proximity assay
How it was run: (§1)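 PRMT1 and PRMT4 enzyme-inhibition assays used to assess selectivity; IC50 values determined for each enzyme.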

[3] = target: T2, Histone-arginine methyltransferase CARM1 (Homo sapiens, UniProt Q86X55); test: Inhibition of PRMT4 (unknown origin) pretreated for 15 mins followed by substrate and [3H]-SAM addition measured after 60 mins by scintillation proximity assay; how it was run: as §1
T2 sequence (Q86X55 whole entry): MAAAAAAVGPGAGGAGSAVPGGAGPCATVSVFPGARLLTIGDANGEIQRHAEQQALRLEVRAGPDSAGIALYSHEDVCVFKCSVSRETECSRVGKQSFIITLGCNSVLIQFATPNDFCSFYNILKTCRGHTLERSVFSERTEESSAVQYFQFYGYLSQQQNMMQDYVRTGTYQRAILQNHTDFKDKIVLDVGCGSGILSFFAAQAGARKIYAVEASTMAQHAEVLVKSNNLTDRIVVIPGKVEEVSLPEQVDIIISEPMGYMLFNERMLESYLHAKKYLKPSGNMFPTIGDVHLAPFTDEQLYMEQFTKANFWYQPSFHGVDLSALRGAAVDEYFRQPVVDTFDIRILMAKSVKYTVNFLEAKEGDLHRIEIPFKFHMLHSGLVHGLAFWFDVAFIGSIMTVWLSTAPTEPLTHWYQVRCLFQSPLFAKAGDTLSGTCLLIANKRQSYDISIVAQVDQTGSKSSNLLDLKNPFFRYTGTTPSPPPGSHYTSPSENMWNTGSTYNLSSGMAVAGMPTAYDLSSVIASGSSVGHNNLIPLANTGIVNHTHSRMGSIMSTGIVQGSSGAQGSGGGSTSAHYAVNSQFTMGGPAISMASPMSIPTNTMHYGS

[4] = target: T3, Protein arginine N-methyltransferase 5 (Homo sapiens, UniProt O14744); test: (§2) Competitive inhibition of recombinant human N-terminal FLAG-tagged PRMT5 (2 to end residues) /human N-terminal His-tagged MEP50 (2 to end residues) expressed in HEK293F cells pretreated for 15 mins followed by varying peptide substrate and fixed [3H]-SAM addition measured after 60 mins by scintillation proximity assay; assay type: cell-based
How it was run: (§3)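 Mode of inhibition: IC50 values determined by radiometric scintillation proximity assay in the presence of various concentrations of peptide substrate and SAM; experiments performed in triplicate.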

MV4-11 = test: Antiproliferative activity against human MV4-11 cells after 4 days by cell titer-glo luminescent cell viability assay; conditions: MV4-11, 96 h
Pfeiffer = test: Antiproliferative activity against human Pfeiffer cells after 4 days by cell titer-glo luminescent cell viability assay; conditions: 96 h
SUD4 = test: Antiproliferative activity against human SU-DHL4 cells after 4 days by cell titer-glo luminescent cell viability assay; conditions: SU-DHL-4, 96 h
KARPAS-422 [5] = test: Antiproliferative activity against human KARPAS422 cells after 4 days by cell titer-glo luminescent cell viability assay; conditions: KARPAS-422, 96 h
[6] = target: T3, Protein arginine N-methyltransferase 5; test: Inhibition of PRMT5 in human KARPAS422 cells assessed as decrease in symmetric arginine dimethylation of SmD3 after 4 days by Western blot analysis; assay type: cell-based; conditions: in the assay text read “after 72 h” for “after 4 days”
How it was run: (§4)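 KARPAS-422 and SU-DHL-4 cells treated across a concentration range; symmetric arginine dimethylation of SmD3 detected by Western blot with symmetric dimethyl arginine (SDMA) antibody.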

[7] = target: T3, Protein arginine N-methyltransferase 5; test: Inhibition of PRMT5 in human SU-DHL4 cells assessed as decrease in symmetric arginine dimethylation of SmD3 after 4 days by Western blot analysis; assay type: cell-based; conditions: in the assay text read “after 72 hrs” for “after 4 days”; how it was run: as §4
KARPAS-422 [8] = test: Induction of apoptosis in human KARPAS422 cells assessed as viable cells at 4 uM after 48 hrs by AnnexinV-FITC staining-based flow cytometric analysis (reference value: 91.3%); assay type: functional; conditions: KARPAS-422, 48 h, read-out: Activity
KARPAS-422 [9] = test: Induction of apoptosis in human KARPAS422 cells assessed as apoptotic cells at 4 uM after 48 hrs by AnnexinV-FITC staining-based flow cytometric analysis (reference value: 4.08%); assay type: functional
KARPAS-422 [10] = test: Induction of apoptosis in human KARPAS422 cells assessed as necrotic cells at 4 uM after 48 hrs by AnnexinV-FITC staining-based flow cytometric analysis (reference value: 3.20%); assay type: functional
KARPAS-422 [11] = test: Induction of apoptosis in human KARPAS422 cells assessed as viable cells at 8 uM after 48 hrs by AnnexinV-FITC staining-based flow cytometric analysis (reference value: 91.3%); assay type: functional; conditions: KARPAS-422, 48 h, read-out: Activity
KARPAS-422 [12] = test: Induction of apoptosis in human KARPAS422 cells assessed as apoptotic cells at 8 uM after 48 hrs by AnnexinV-FITC staining-based flow cytometric analysis (reference value: 4.08%); assay type: functional
KARPAS-422 [13] = test: Induction of apoptosis in human KARPAS422 cells assessed as necrotic cells at 8 uM after 48 hrs by AnnexinV-FITC staining-based flow cytometric analysis (reference value: 3.20%); assay type: functional
KARPAS-422 [14] = test: Induction of apoptosis in human KARPAS422 cells assessed as viable cells at 16 uM after 48 hrs by AnnexinV-FITC staining-based flow cytometric analysis (reference value: 91.3%); assay type: functional; conditions: KARPAS-422, 48 h, read-out: Activity
KARPAS-422 [15] = test: Induction of apoptosis in human KARPAS422 cells assessed as apoptotic cells at 16 uM after 48 hrs by AnnexinV-FITC staining-based flow cytometric analysis (reference value: 4.08%); assay type: functional
KARPAS-422 [16] = test: Induction of apoptosis in human KARPAS422 cells assessed as necrotic cells at 16 uM after 48 hrs by AnnexinV-FITC staining-based flow cytometric analysis (reference value: 3.20%); assay type: functional
KARPAS-422 [17] = test: Cell cycle arrest in human KARPAS422 cells assessed as accumulation of cells at G1 phase at 4 uM after 48 hrs by propidium iodide staining-based flow cytometric analysis (reference value: 39.56%); assay type: functional
KARPAS-422 [18] = test: Cell cycle arrest in human KARPAS422 cells assessed as accumulation of cells at G1 phase at 8 uM after 48 hrs by propidium iodide staining-based flow cytometric analysis (reference value: 39.56%); assay type: functional
KARPAS-422 [19] = test: Cell cycle arrest in human KARPAS422 cells assessed as accumulation of cells at G1 phase at 16 uM after 48 hrs by propidium iodide staining-based flow cytometric analysis (reference value: 39.56%); assay type: functional
KARPAS-422 [20] = test: Cell cycle arrest in human KARPAS422 cells assessed as accumulation of cells at G1 phase after 48 hrs by propidium iodide staining-based flow cytometric analysis; assay type: functional
KARPAS-422 [21] = test: Induction of apoptosis in human KARPAS422 cells after 48 hrs by AnnexinV-FITC staining-based flow cytometric analysis; assay type: functional, cell-based
PRMT5/MEP50 complex [22] = target: T1, PRMT5/MEP50 complex; test: Binding affinity to PRMT5 (unknown origin)/MEP50 (unknown origin) by SPR assay; assay type: protein-complex assay
How it was run: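 Direct binding to PRMT5 measured by surface plasmon resonance; equilibrium dissociation constant (KD) derived.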

[23] = target: T3, Protein arginine N-methyltransferase 5; test: as §2, with “Non-competitive” for “Competitive”, “fixed” for “varying”, “varying” for “fixed”; assay type: cell-based; how it was run: as §3
KARPAS-422 [24] = test: Cell cycle arrest in human KARPAS422 cells assessed as accumulation of cells at S phase at 4 uM after 48 hrs by propidium iodide staining-based flow cytometric analysis (reference value: 47.8%); assay type: functional
KARPAS-422 [25] = test: Cell cycle arrest in human KARPAS422 cells assessed as accumulation of cells at S phase at 8 uM after 48 hrs by propidium iodide staining-based flow cytometric analysis (reference value: 47.8%); assay type: functional
KARPAS-422 [26] = test: Cell cycle arrest in human KARPAS422 cells assessed as accumulation of cells at S phase at 16 uM after 48 hrs by propidium iodide staining-based flow cytometric analysis (reference value: 47.8%); assay type: functional
KARPAS-422 [27] = test: Cell cycle arrest in human KARPAS422 cells assessed as accumulation of cells at G2/M phase at 4 uM after 48 hrs by propidium iodide staining-based flow cytometric analysis (reference value: 12.64%); assay type: functional
KARPAS-422 [28] = test: Cell cycle arrest in human KARPAS422 cells assessed as accumulation of cells at G2/M phase at 8 uM after 48 hrs by propidium iodide staining-based flow cytometric analysis (reference value: 12.64%); assay type: functional
KARPAS-422 [29] = test: Cell cycle arrest in human KARPAS422 cells assessed as accumulation of cells at G2/M phase at 16 uM after 48 hrs by propidium iodide staining-based flow cytometric analysis (reference value: 12.64%); assay type: functional

T3 sequence (O14744 whole entry): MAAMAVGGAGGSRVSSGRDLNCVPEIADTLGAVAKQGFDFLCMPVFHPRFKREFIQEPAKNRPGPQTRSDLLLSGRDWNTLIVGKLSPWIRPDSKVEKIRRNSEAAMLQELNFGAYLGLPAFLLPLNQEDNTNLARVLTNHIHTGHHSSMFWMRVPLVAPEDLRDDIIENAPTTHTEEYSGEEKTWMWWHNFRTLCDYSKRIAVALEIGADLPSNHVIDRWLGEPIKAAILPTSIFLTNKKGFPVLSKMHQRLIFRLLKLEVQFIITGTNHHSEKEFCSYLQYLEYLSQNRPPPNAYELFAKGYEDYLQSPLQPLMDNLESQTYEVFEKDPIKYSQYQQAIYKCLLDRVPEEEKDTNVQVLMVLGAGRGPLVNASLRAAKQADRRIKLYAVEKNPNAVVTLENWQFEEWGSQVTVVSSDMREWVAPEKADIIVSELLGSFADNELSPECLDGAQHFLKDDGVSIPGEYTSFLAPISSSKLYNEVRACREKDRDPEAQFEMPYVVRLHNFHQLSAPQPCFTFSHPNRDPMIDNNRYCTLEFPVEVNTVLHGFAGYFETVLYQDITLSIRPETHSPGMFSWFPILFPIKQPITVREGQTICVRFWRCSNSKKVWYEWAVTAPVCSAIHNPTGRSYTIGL
T1 sequence (O14744 whole entry): as above
T1 sequence (Q9BQA1 whole entry, further chain): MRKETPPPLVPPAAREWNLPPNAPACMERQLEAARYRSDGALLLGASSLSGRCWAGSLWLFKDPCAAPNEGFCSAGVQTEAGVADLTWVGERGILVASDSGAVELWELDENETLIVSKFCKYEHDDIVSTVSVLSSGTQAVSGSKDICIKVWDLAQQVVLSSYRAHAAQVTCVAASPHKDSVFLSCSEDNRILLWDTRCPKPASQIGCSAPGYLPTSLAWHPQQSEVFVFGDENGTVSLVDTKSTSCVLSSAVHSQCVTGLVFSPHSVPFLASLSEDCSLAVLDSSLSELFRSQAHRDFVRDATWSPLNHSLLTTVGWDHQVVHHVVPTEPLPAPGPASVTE
Sequence of Protein arginine N-methyltransferase 1 (Q99873 whole entry): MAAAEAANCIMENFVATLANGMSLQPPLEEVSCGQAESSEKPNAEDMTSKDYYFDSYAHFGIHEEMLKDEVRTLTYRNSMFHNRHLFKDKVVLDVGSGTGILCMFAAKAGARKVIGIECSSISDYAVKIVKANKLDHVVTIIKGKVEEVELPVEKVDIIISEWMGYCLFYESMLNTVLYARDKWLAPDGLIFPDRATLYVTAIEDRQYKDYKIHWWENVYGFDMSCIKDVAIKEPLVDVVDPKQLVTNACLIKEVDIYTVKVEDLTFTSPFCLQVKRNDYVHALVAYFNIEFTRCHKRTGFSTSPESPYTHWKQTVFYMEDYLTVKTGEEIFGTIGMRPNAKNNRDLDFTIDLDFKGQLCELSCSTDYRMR

IC50 (PRMT5/MEP50 complex [1]): > 100 µM
SMILES: O=C(CCN1CCc2ccccc2C1)Nc1cccc2ncccc12

IC50 (PRMT5/MEP50 complex [1]): 51.9 µM
SMILES: CC(=O)c1cccc(NC(=O)CCN2CCc3ccccc3C2)c1

IC50 (PRMT5/MEP50 complex [1]): > 100 µM
SMILES: O=C(CCN1CCc2ccccc2C1)Nc1ccccc1

IC50 (PRMT5/MEP50 complex [1]): 2.71 µM
IC50 [2]: > 200 µM
IC50 [3]: > 200 µM
inhibition [4]: Active
IC50 (MV4-11): 12.5 µM
IC50 (KARPAS-422 [5]): 9.1 µM
inhibition [6]: Dose-dependent effect
inhibition [7]: inactive
Kd (PRMT5/MEP50 complex [22]): 10.8 µM
inhibition [23]: Active
SMILES: N#Cc1c(Br)cccc1NC(=O)CCN1CCc2ccccc2C1
IC50 (Pfeiffer): 11.1 µM
IC50 (SUD4): 16.4 µM
viability at 4 µM (KARPAS-422 [8]): 90.5%
Activity (KARPAS-422 [9]): 4.66%
Activity (KARPAS-422 [10]): 2.35%
viability at 8 µM (KARPAS-422 [11]): 88.1%
Activity (KARPAS-422 [12]): 7.89%
Activity (KARPAS-422 [13]): 2.93%
viability at 16 µM (KARPAS-422 [14]): 66.3%
Activity (KARPAS-422 [15]): 23.1%
Activity (KARPAS-422 [16]): 8.76%
Activity (KARPAS-422 [17]): 44.75%
Activity (KARPAS-422 [18]): 50.53%
Activity (KARPAS-422 [19]): 54.34%
Activity (KARPAS-422 [20]): Dose-dependent effect
Activity (KARPAS-422 [21]): Dose-dependent effect
Activity (KARPAS-422 [24]): 41.52%
Activity (KARPAS-422 [25]): 37.72%
Activity (KARPAS-422 [26]): 36.18%
Activity (KARPAS-422 [27]): 13.73%
Activity (KARPAS-422 [28]): 11.75%
Activity (KARPAS-422 [29]): 9.48%

inhibition [6]: Dose-dependent effect
SMILES: O=C(NC[C@H](O)CN1CCc2ccccc2C1)c1cc(NC2COC2)ncn1

IC50 (PRMT5/MEP50 complex [1]): 69.9 µM
SMILES: O=C(CCN1CCc2ccccc2C1)Nc1nccc(C(F)(F)F)n1

IC50 (PRMT5/MEP50 complex [1]): 72.7 µM
SMILES: O=C(CCN1CCc2ccccc2C1)NNC(=O)c1ccccc1

IC50 (PRMT5/MEP50 complex [1]): > 100 µM
SMILES: Cc1cc([N+](=O)[O-])ccc1NC(=O)CCN1CCc2ccccc2C1

IC50 (PRMT5/MEP50 complex [1]): > 100 µM
SMILES: Cc1ccc(NC(=O)CCN2CCc3ccccc3C2)cc1

IC50 (PRMT5/MEP50 complex [1]): > 100 µM
SMILES: Cc1cccc(NC(=O)CCN2CCc3ccccc3C2)c1

IC50 (PRMT5/MEP50 complex [1]): 18.1 µM
SMILES: O=C(CCN1CCc2ccccc2C1)Nc1cccc(Br)c1

IC50 (PRMT5/MEP50 complex [1]): > 100 µM
SMILES: COc1ccc(NC(=O)CCN2CCc3ccccc3C2)cc1

IC50 (PRMT5/MEP50 complex [1]): 45.9 µM
SMILES: O=C(CCN1CCc2ccccc2C1)Nc1cccc(F)c1
